In ChEMBL document CHEMBL1130151, “Curcumin analogs with altered potencies against HIV-1 integrase as probes for biochemical mechanisms of drug action” (J Med Chem, 1997):
pIC50: −log10 of the molar value.

Assays:
[1] = molecular target: T1, Human immunodeficiency virus type 1 integrase (Human immunodeficiency virus 1, UniProt Q7ZJM1); assay: Inhibition of 3'- processing activity of HIV-1 integrase
How it was run: (§1)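 Recombinant HIV-1 integrase (200 nM final) preincubated with inhibitor 30 min at 30 °C in buffer (pH 7.2 MOPS, 7.5 mM MnCl2, 10% DMSO, 50 mM NaCl, BSA, reducing agents, glycerol). Then 20 nM 5′-32P-labeled linear oligonucleotide substrate added, reaction run 1 h more. Products resolved on denaturing 20% polyacrylamide/urea gel. IC50 read from plot of concentration versus percent inhibition.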

[2] = molecular target: T1, Human immunodeficiency virus type 1 integrase; assay: Inhibition of strand transfer activity of HIV-1 integrase; how it was run: as §1

T1 sequence (Q7ZJM1 whole entry): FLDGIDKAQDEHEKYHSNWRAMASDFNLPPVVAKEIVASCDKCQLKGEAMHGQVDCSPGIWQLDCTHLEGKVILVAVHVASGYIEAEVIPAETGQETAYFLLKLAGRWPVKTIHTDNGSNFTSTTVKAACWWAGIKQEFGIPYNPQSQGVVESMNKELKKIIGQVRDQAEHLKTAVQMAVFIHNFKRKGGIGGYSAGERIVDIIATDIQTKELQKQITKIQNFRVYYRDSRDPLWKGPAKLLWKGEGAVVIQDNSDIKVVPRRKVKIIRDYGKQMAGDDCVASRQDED

| pIC50 [1] | pIC50 [2] | Compound |
| --- | --- | --- |
| < 3.52 | < 3.52 | O=C(/C=C/c1ccccc1)CC(=O)/C=C/c1ccccc1 |
| < 3.52 | < 3.52 | COc1ccc(/C=C/C(=O)CC(=O)/C=C/c2ccc(OC)cc2)cc1 |
| 4.74 | 5.05 | COc1cc(/C=C/C(=O)CC(=O)/C=C/c2ccc(O)c(O)c2)ccc1O |
| 5.22 | 5.51 | O=C(/C=C/c1ccc(O)c(O)c1)CC(=O)/C=C/c1ccc(O)c(O)c1 |
| 3.92 | 4.10 | O=C(/C=C/c1ccc(O)cc1)CC(=O)/C=C/c1ccc(O)cc1 [BISDEMETHOXYCURCUMIN] |
| 3.82 | 3.85 | COc1cc(/C=C/C(=O)CC(=O)/C=C/c2ccc(O)c(OC)c2)ccc1O [CURCUMIN] |
| 3.85 | 3.92 | COc1cc(/C=C/C(O)=C/C(=O)/C=C/c2ccc(O)cc2)ccc1O [DEMETHOXYCURCUMIN] |
| 5.05 | 5.40 | O=C(/C=C/c1ccc(O)c(O)c1)O[C@H](Cc1ccc(O)c(O)c1)C(=O)O [ROSMARINIC ACID] |
| < 3.52 | < 3.52 | COc1cc(CCC(=O)CC(=O)CCc2ccc(O)c(OC)c2)ccc1O [TETRAHYDROCURCUMIN] |
